The values below come from paper PMC6380921 (Environmental science & technology, 2019).

The target of series [1] is T1, recombinant human CYP2A6 (Homo sapiens, UniProt P11509).
T1 sequence (P11509 1-494): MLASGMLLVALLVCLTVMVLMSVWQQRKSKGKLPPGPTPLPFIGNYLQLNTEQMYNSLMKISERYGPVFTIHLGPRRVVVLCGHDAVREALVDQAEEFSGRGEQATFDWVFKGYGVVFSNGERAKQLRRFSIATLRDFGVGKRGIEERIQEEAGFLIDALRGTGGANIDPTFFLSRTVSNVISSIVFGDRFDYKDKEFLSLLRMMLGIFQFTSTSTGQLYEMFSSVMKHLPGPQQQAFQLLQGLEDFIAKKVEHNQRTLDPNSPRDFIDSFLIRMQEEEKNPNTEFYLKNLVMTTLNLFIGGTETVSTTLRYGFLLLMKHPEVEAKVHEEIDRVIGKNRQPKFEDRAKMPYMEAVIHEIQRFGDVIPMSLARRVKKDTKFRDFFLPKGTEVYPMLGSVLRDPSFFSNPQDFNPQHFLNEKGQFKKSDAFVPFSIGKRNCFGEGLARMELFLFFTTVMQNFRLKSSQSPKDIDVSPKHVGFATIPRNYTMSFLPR
The experiment in a line: PCB biotransformation assay with recombinant human CYP2A6. In kind it is in vitro ADME. As to conditions: for enantiomeric fraction (EF) of OH-PCB metabolite, CYP2A6: EF = Area E1/(Area E1 + Area E2), 50 μM PCB, 60 min, 37 °C, 10 pmol/mL P450; for metabolite as percent of ΣOH-PCBs of the parent PCB, CYP2A6: racemic PCB 50 µM, 10 pmol P450/mL, 37°C, mean ± SD; for ratio of 3–103: 5–95: 4–95: 4’−95 (relative to 4’−95 = 1), recombinant CYP2A6: PCB 95 incubation.

Series [2] deals with human liver microsomes (HLMs). As to conditions: cited from earlier work; for enantiomeric fraction (EF) of 1,2-shift products, HLMs: incubations with HLMs; for ratio of 3–103: 5–95: 4–95: 4’−95 (relative to 4’−95 = 1), HLMs: PCB 95 with HLMs; for enantiomeric fraction (EF) of 5-hydroxylated metabolites, HLMs: metabolism studies with HLMs.
For series [3], the target named is T2, recombinant human CYP2B6 (Homo sapiens, UniProt P20813).
T2 sequence (P20813 1-491): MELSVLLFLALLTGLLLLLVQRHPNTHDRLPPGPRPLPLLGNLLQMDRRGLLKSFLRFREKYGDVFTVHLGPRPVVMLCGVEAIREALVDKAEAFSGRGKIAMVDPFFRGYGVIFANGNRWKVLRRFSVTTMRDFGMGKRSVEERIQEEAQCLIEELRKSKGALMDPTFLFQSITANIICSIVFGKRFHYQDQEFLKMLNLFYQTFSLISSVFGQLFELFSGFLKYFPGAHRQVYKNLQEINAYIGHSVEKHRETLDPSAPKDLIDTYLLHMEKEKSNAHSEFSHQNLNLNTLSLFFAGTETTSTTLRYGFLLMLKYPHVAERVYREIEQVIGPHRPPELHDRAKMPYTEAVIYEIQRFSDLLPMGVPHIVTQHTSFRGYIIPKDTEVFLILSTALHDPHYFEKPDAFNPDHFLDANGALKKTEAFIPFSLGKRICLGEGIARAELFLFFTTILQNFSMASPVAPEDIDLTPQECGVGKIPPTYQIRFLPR
The experiment in a line: PCB biotransformation assay with recombinant human CYP2B6. It counts as in vitro ADME. As to conditions: for enantiomeric fraction (EF) of OH-PCB metabolite, CYP2B6: EF = Area E1/(Area E1 + Area E2), 50 μM PCB, 60 min, 37 °C, 10 pmol/mL P450; for metabolite as percent of ΣOH-PCBs of the parent PCB, CYP2B6: racemic PCB 50 µM, 10 pmol P450/mL, 37°C, mean ± SD.

For series [4], the target named is T2, recombinant human CYP2B6. As to conditions: cited from earlier work.
For series [5], the target named is recombinant human CYP2E1 (Homo sapiens, UniProt P05181). The note with it: cited from earlier work.
Chain of recombinant human CYP2E1 (P05181 whole entry): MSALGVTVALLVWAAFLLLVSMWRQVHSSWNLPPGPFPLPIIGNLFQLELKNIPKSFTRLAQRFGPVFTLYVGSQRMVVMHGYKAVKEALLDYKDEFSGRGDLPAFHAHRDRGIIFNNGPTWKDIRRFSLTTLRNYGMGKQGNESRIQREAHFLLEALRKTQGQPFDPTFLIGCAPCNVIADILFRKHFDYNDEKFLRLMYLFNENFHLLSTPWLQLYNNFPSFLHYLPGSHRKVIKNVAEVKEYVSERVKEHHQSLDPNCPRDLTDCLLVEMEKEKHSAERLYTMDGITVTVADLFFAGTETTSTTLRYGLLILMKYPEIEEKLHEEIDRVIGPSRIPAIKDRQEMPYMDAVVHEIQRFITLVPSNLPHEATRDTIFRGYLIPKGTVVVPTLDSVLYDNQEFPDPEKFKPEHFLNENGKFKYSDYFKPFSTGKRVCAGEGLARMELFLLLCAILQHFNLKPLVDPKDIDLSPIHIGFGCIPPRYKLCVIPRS
In series [6] the target is T3, recombinant human CYP1A2 (Homo sapiens, UniProt P05177).
T3 sequence (P05177 1-516): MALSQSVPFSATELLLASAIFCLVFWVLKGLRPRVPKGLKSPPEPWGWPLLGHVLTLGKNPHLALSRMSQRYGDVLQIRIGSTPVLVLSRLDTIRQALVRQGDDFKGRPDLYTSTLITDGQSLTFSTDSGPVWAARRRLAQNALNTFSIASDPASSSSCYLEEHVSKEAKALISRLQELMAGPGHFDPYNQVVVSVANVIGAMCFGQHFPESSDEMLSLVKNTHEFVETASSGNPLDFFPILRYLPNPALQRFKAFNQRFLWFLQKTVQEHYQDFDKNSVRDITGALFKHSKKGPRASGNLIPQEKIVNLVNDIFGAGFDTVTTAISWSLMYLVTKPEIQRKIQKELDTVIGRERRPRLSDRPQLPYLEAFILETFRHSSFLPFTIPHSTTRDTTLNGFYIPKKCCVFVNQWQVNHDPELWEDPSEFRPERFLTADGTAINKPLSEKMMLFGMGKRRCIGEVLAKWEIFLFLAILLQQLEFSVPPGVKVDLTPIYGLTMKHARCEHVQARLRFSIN
As to conditions: cited from earlier work.

Series [7] concerns the target T4, recombinant human CYP3A4 (Homo sapiens, UniProt P08684). As to conditions: cited from earlier work.
Series [8] has as its target T3, recombinant human CYP1A2. The experiment in a line: PCB biotransformation assay with recombinant human CYP1A2. It counts as in vitro ADME. The note with it: racemic PCB 50 µM; 10 pmol P450/mL; 37°C. The essentials: (§1)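 Human P450 co-expressed with human CYP-reductase in E. coli, 10 pmol/mL, in 0.1 M phosphate pH 7.4 with 3 mM MgCl2 and NADPH-regenerating system (~1 mM NADPH final). After 5 min preincubation, racemic PCB added (50 µM final, DMSO ≤0.5% v/v); incubated up to 60 min at 37°C; stopped with ice-cold NaOH plus heating. OH-PCBs identified as methylated derivatives by high-resolution GC/TOF-MS in 60-min extracts. Control Bactosomes; triplicates.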

The target of series [9] is T4, recombinant human CYP3A4. The experiment in a line: PCB biotransformation assay with recombinant human CYP3A4. It counts as in vitro ADME. As to conditions: racemic PCB 50 µM; 10 pmol P450/mL; 37°C. The essentials: as §1

T4 sequence (P08684 whole entry): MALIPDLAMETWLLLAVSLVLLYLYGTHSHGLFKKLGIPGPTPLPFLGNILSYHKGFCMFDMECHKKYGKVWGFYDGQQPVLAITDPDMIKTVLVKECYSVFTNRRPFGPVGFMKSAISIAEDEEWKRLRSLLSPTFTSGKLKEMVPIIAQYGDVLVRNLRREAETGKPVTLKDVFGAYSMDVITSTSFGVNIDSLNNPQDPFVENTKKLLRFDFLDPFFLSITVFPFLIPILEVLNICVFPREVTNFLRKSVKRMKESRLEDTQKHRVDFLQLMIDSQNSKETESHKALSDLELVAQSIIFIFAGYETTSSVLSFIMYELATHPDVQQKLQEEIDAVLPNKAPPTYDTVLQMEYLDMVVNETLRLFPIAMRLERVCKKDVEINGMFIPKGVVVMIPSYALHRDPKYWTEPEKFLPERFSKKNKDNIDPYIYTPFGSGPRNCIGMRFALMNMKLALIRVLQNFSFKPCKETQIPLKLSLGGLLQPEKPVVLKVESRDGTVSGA

Consider `Oc1c(Cl)cc(Cl)c(-c2ccc(Cl)cc2Cl)c1Cl` [3–100], for which, in [1], the “enantiomeric fraction (EF) of OH-PCB metabolite, CYP2A6” value (shortened to “enantiomeric fraction (EF) … CYP2A6”) was 0.92 and the “metabolite as percent of ΣOH-PCBs of the parent PCB, CYP2A6” value (“metabolite as percent … CYP2A6” below) is on record as 81 ± 2%. The “enantiomeric fraction (EF) of 1,2-shift products, HLMs” value in series [2] is recorded as 0.85.
Regarding `Oc1cc(Cl)c(Cl)c(-c2cc(Cl)ccc2Cl)c1Cl` [5–95], in series [1], the “ratio of 3–103: 5–95: 4–95: 4’−95 (relative to 4’−95 = 1), recombinant CYP2A6” value is given as 0.04. The “formation rate by CYP2B6, times lower compared to CYP2A6” value in series [3] (PCB 95 incubation) was 2 times. The “ratio of 3–103: 5–95: 4–95: 4’−95 (relative to 4’−95 = 1), HLMs” value in series [2] is reported as 0.06.
Regarding `Oc1cc(Cl)c(-c2ccc(Cl)cc2Cl)c(Cl)c1Cl` [4–91], the “enantiomeric fraction (EF) … CYP2A6” value in series [1] is given as 0.39. The “enantiomeric fraction (EF) of OH-PCB metabolite, CYP2B6” value (“enantiomeric fraction (EF) … CYP2B6” below) in series [3] came to 0.60.
On to `Clc1ccc(Cl)c(-c2cc(Cl)ccc2Cl)c1` [PCB 52, 2,2’,5,5’-tetrachlorobiphenyl], for which the “oxidation by CYP2B6, earlier studies” value in series [4] is reported as “did not observe any oxidation”. In series [5], the “oxidation by CYP2E1, earlier studies” value is listed as “did not observe any oxidation”. The “metabolism by recombinant CYP1A2, earlier studies” value in [6] is given as “did not metabolize”. Moreover, in series [7], the “metabolism by recombinant CYP3A4, earlier studies” value is “did not metabolize”.
Turning to `Clc1ccc(-c2c(Cl)ccc(Cl)c2Cl)c(Cl)c1Cl` [PCB 132, 2,2’,3,3’,4,6’-hexachlorobiphenyl], in [8], the “OH-PCB metabolites detected in incubations with CYP1A2” value was “no metabolites were detected”. Further, in series [9], the “OH-PCB metabolites detected in incubations with CYP3A4” value is “no metabolites were detected”.
In the case of `Oc1cc(Cl)c(-c2c(Cl)ccc(Cl)c2Cl)c(Cl)c1Cl` [4–136], in [1], the “enantiomeric fraction (EF) … CYP2A6” value is on record as 0.10 and the “metabolite as percent … CYP2A6” value was 64 ± 2%.
As to `Clc1ccc(-c2c(Cl)ccc(Cl)c2Cl)c(Cl)c1` [PCB 91, 2,2’,3,4’,6-pentachlorobiphenyl], the “OH-PCB metabolites detected in incubations with CYP1A2” value in series [8] was “no metabolites were detected”. For the same compound, the “OH-PCB metabolites detected in incubations with CYP3A4” value in [9] was “no metabolites were detected”.
As to `Oc1c(Cl)cc(Cl)c(-c2ccc(Cl)c(Cl)c2Cl)c1Cl` [3’−140], the “metabolite as percent … CYP2A6” value in [1] came to 67 ± 1%. Moreover, the “enantiomeric fraction (EF) of 1,2-shift products, HLMs” value in series [2] is recorded as 0.84.
`Clc1ccc(Cl)c(-c2c(Cl)ccc(Cl)c2Cl)c1` [PCB 95, 2,2’,3,5’,6-pentachlorobiphenyl]: the “OH-PCB metabolites detected in incubations with CYP1A2” value in series [8] was “no metabolites were detected”. Besides, the “OH-PCB metabolites detected in incubations with CYP3A4” value in series [9] is “no metabolites were detected”. Moreover, the “oxidation by CYP2B6, earlier studies” value in [4] is listed as “did not observe any oxidation”. Besides, the “oxidation by CYP2E1, earlier studies” value in series [5] is “did not observe any oxidation”. Also, in [6], the “metabolism by recombinant CYP1A2, earlier studies” value was “did not metabolize”. In addition, in series [7], the “metabolism by recombinant CYP3A4, earlier studies” value is on record as “did not metabolize”.
As for `Clc1ccc(Cl)c(-c2c(Cl)ccc(Cl)c2Cl)c1Cl` [PCB 136, 2,2’,3,3’,6,6’-hexachlorobiphenyl], the “OH-PCB metabolites detected in incubations with CYP1A2” value in [8] is listed as “no metabolites were detected”. Also, the “OH-PCB metabolites detected in incubations with CYP3A4” value in [9] was “no metabolites were detected”.
Turning to `Oc1c(Cl)cc(Cl)c(-c2cc(Cl)ccc2Cl)c1Cl` [3–103], in [1], the “enantiomeric fraction (EF) … CYP2A6” value is reported as 0.99 and the “ratio of 3–103: 5–95: 4–95: 4’−95 (relative to 4’−95 = 1), recombinant CYP2A6” value was 0.11. Moreover, the “ratio of 3–103: 5–95: 4–95: 4’−95 (relative to 4’−95 = 1), HLMs” value in series [2] is on record as 0.11.
`Oc1cc(Cl)c(Cl)c(-c2c(Cl)ccc(Cl)c2Cl)c1Cl` [5–136]: in series [1] (PCB 136 incubation), the “ratio of 5–136: 4–136 (4–136 = 1) formed with CYP2A6” value came to 0.3. In series [3], the “enantiomeric fraction (EF) … CYP2B6” value was 0.50 and the “metabolite as percent of ΣOH-PCBs of the parent PCB, CYP2B6” value (from here on “metabolite as percent … CYP2B6”) is 94 ± 0.3%. Moreover, in [2] (PCB 136 with HLMs), the “ratio of 5–136: 4–136 (4–136 = 1), HLMs” value is recorded as 0.39 and the “ratio of 5–136: 4–136 (4–136 = 1), HLMs, earlier study” value is given as 1.3. Also, the “enantiomeric fraction (EF) of 5-hydroxylated metabolites, HLMs” value in series [2] was 0.31.
`Oc1cc(Cl)c(Cl)c(-c2ccc(Cl)c(Cl)c2Cl)c1Cl` [5’−132]: in series [3], the “enantiomeric fraction (EF) … CYP2B6” value turned out to be 0.32 and the “metabolite as percent … CYP2B6” value came out at 81 ± 7%. Further, the “enantiomeric fraction (EF) of 5-hydroxylated metabolites, HLMs” value in series [2] is reported as 0.19.
Regarding `Oc1cc(Cl)c(Cl)c(-c2ccc(Cl)cc2Cl)c1Cl` [5–91], in series [3], the “enantiomeric fraction (EF) … CYP2B6” value came out at 0.49 and the “metabolite as percent … CYP2B6” value is listed as 98.4 ± 0.1%. Also, the “enantiomeric fraction (EF) of 5-hydroxylated metabolites, HLMs” value in series [2] is given as 0.47.
